According to ChEMBL document CHEMBL4177752, “Discovery of Novel Schizocommunin Derivatives as Telomeric G-Quadruplex Ligands That Trigger Telomere Dysfunction and the Deoxyribonucleic Acid (DNA) Damage Response” (J Med Chem, 2018):
The source made the active and inactive calls. No cut-off for these calls is given here.

Legend:
[1] = Stabilization of F10T hairpin duplex DNA (unknown origin) assessed as change in melting temperature at 1 uM by FRET assay
Method in brief: (§1)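 FRET melting: 0.2 µM F21T or F10T (FAM/TAMRA-labelled), with or without 1.0 µM ligand, in 10 mM Tris-HCl pH 7.4 with 60 mM KCl. Excitation 470 nm, emission 530 nm, read every 1 °C from 37–99 °C at 1 °C/min with a 30 s hold. ΔTm = Tm(DNA+ligand) − Tm(DNA).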

HeLa = experiment: Antiproliferative activity against human HeLa cells after 48 hrs by MTT assay; type: functional, cell-based
Method in brief: (§2)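 Cells seeded at 5.0×10^3 per well and exposed to a range of compound concentrations for 48 h. MTT (2.5 mg/mL solution) was then added for 4 h, formazan was dissolved in DMSO, and OD was read at 570 nm. HL-60 was grown in RPMI-1640 with 10% FBS, the other lines in DMEM with 10% FBS, at 37 °C and 5% CO2. Triplicates; IC50 taken from mean OD versus concentration curves.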

Quadruplex DNA [2] = experiment: Binding affinity to HTG21 telomeric G-quadruplex DNA (unknown origin) by SPR method; type: nucleic-acid assay
Method in brief: (§3)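 SPR: biotinylated HTG21 or hairpin DNA (200 nM) was folded in 50 mM Tris-HCl pH 7.4 with 100 mM KCl and captured to about 1,000 RU on an NLC chip against a blank reference cell. Ligand at 0.625–40 µM was injected at 25 µL/min (400 s association, 300 s dissociation) at 25 °C. The chip was regenerated with 1 M KCl and blank sensorgrams were subtracted.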

U2OS = experiment: Antiproliferative activity against human U2OS cells after 48 hrs by MTT assay; type: functional, cell-based; method in brief: as §2
HL-60 = experiment: Antiproliferative activity against human HL60 cells after 48 hrs by MTT assay; type: functional, cell-based; conditions: HL-60, 48 h; method in brief: as §2
SiHa = experiment: Antiproliferative activity against human SiHa cells after 48 hrs by MTT assay; type: functional, cell-based; method in brief: as §2
Quadruplex DNA [3] = experiment: Stabilization of F21T telomeric G-quadruplex DNA (unknown origin) assessed as change in melting temperature at 1 uM by FRET assay; type: nucleic-acid assay; method in brief: as §1
A549 = experiment: Antiproliferative activity against human A549 cells after 48 hrs by MTT assay; type: functional, cell-based; conditions: A549, 48 h; method in brief: as §2
[4] = Binding affinity to hairpin duplex DNA (unknown origin) at 40 uM by SPR method; method in brief: as §3

Compound | ΔTm [1] [°C] | IC50 (HeLa) [µM] | Kd (Quadruplex DNA [2]) [µM] | IC50 (U2OS) [µM] | IC50 (HL-60) [µM] | ΔTm (Quadruplex DNA [3]) [°C] | IC50 (A549) [µM] | Activity [4] | IC50 (SiHa) [µM]
CN(C)CCCN(C)c1cc2c(cc1F)/C(=C/c1nc3cc(NCCN(C)C)c(F)cc3c(=O)[nH]1)C(=O)N2 | 0.3 | 22.6 | 14 | 9.2 | 5.6 | 20.1 | 12.4 | inactive | 7.6
CN(C)CCCNc1cc2nc(/C=C3/C(=O)Nc4ccccc43)n(CCCN(C)C)c(=O)c2cc1F | 0.1 | 27.1 | > 40 | 28.4 | 8.2 | 9.2 | 18.2 | inactive | 30.5
CN1CCN(c2cc3c(cc2F)/C(=C/c2nc4cc(N5CCN(C)CC5)c(F)cc4c(=O)[nH]2)C(=O)N3)CC1 | 0.1 | > 50 | > 40 | > 50 | 12.3 | 12.2 | > 50 | inactive | > 50
CN(C)CCCN(C)c1cc2c(cc1F)/C(=C/c1nc3cc(N4CCN(C)CC4)c(F)cc3c(=O)[nH]1)C(=O)N2 | 0.2 | 12.8 | > 40 | 9.4 | 3.2 | 15.6 | 10.4 | inactive | 3.5
CCN(CC)CCCN1C(=O)/C(=C\c2nc3cc(N4CCN(C)CC4)c(F)cc3c(=O)[nH]2)c2ccccc21 | 0.3 | > 50 | > 40 | > 50 | 13.2 | 5.8 | > 50 | inactive | > 50
CN(C)CCCNc1cc2nc(/C=C3\C(=O)Nc4ccccc43)[nH]c(=O)c2cc1F | 0.2 | 13.4 | > 40 | 18.7 | 3.2 | 11.8 | 14.8 | inactive | 17.1
CN(C)CCCNc1ccc2c(=O)[nH]c(/C=C3\C(=O)Nc4cc(N5CCN(C)CC5)ccc43)nc2c1 | 0.1 | 49 | > 40 | 14.1 | 4.3 | 16.5 | 19 | inactive | 11.5
CN1CCN(c2ccc3c(c2)NC(=O)/C3=C\c2nc3cc(NCCN4CCCCC4)c(F)cc3c(=O)[nH]2)CC1 | 0.2 | 20.5 | > 40 | 3.6 | 2.8 | 18.7 | 1.8 | inactive | 5.4
CN1CCN(c2ccc3c(c2)NC(=O)/C3=C\c2nc3cc(NCCN4CCCC4)c(F)cc3c(=O)[nH]2)CC1 | 0.2 | 17.4 | > 40 | 6.4 | 3.6 | 18.6 | 4.1 | inactive | 10.9
CN(C)CCCNc1cc2nc(/C=C3\C(=O)Nc4cc(N(C)CCCN(C)C)c(F)cc43)[nH]c(=O)c2cc1F | 0.3 | 7.1 | 18 | 8.3 | 6.5 | 18.2 | 14.3 | inactive | 2.9
CN(C)CCNc1cc2nc(/C=C3\C(=O)Nc4cc(N5CCN(C)CC5)ccc43)[nH]c(=O)c2cc1F | 0.2 | 15.7 | > 40 | 6.3 | 7.8 | 18 | 2.2 | inactive | 3.4

Second part, led by results:

ΔTm [1] [°C] | IC50 (HeLa) [µM] | Kd (Quadruplex DNA [2]) [µM] | IC50 (U2OS) [µM] | IC50 (HL-60) [µM] | ΔTm (Quadruplex DNA [3]) [°C] | IC50 (A549) [µM] | Activity [4] | Compound | IC50 (SiHa) [µM]
0.1 | > 50 | > 40 | > 50 | > 50 | 8.6 | > 50 | inactive | O=C1Nc2ccccc2/C1=C/c1nc2cc(NCCCN3CCOCC3)c(F)cc2c(=O)[nH]1 | > 50
0.2 | 10 | 7.4 | 7.6 | 5.4 | 20.6 | 2.3 | inactive | CCN(CC)CCCNc1cc2nc(/C=C3\C(=O)Nc4cc(N5CCN(C)CC5)ccc43)[nH]c(=O)c2cc1F | 2.8
0.3 | 9 | 7.9 | 16.4 | 2.9 | 23.6 | 25.3 | inactive | CN1CCN(c2cc3c(cc2F)/C(=C/c2nc4cc(NCCCN5CCCC5)c(F)cc4c(=O)[nH]2)C(=O)N3)CC1 | 9.4
0.1 | 10.5 | 21 | 7.1 | 2.7 | 22.7 | 5.6 | inactive | CN1CCN(c2cc3c(cc2F)/C(=C/c2nc4cc(NCCN5CCCC5)c(F)cc4c(=O)[nH]2)C(=O)N3)CC1 | 9.3
0.1 | 9.6 | 4.9 | 10.2 | 5.7 | 25.3 | 6.1 | inactive | CCN(CC)CCCNc1cc2nc(/C=C3\C(=O)Nc4cc(N5CCN(C)CC5)c(F)cc43)[nH]c(=O)c2cc1F | 7.9
0.1 | 8.8 | 9.6 | 12.7 | 3.3 | 19.8 | 9.7 | inactive | CN1CCN(CCCNc2cc3nc(/C=C4\C(=O)Nc5cc(N6CCN(C)CC6)c(F)cc54)[nH]c(=O)c3cc2F)CC1 | 2.8
0.1 | 34.3 | > 40 | 32.4 | 4.2 | 9 | > 50 | inactive | CCN(CC)CCCNc1cc2nc(/C=C3\C(=O)Nc4cc(N5CCOCC5)c(F)cc43)[nH]c(=O)c2cc1F | 43.6
0.3 | 9 | 22 | 8.2 | 1.7 | 23.1 | 6.1 | inactive | CCN(CC)CCNc1cc2nc(/C=C3\C(=O)Nc4cc(N5CCN(C)CC5)c(F)cc43)[nH]c(=O)c2cc1F | 12.4
0.1 | 30.1 | > 40 | > 50 | 3.4 | 11.9 | > 50 | inactive | CN(C)CCCNc1cc2nc(/C=C3\C(=O)Nc4cc(N5CCOCC5)c(F)cc43)[nH]c(=O)c2cc1F | > 50
0.1 | > 50 | > 40 | 12.6 | 7.5 | 10 | 8.6 | inactive | CCN(CC)CCCNc1cc2nc(/C=C3\C(=O)Nc4ccccc43)[nH]c(=O)c2cc1F | 23.4
0.2 | > 50 | > 40 | > 50 | > 50 | 5.2 | > 50 | inactive | O=C1Nc2cc(N3CCOCC3)c(F)cc2/C1=C/c1nc2cc(NCCCN3CCOCC3)c(F)cc2c(=O)[nH]1 | > 50
